Experimental data: ChEMBL document CHEMBL4014306, “Pyrazolopyrimidines as Potent Stimulators for Transient Receptor Potential Canonical 3/6/7 Channels” (J Med Chem, 2017)
Values belong to the compound of their own block, whether it stands above or below them. Calls of active or inactive are those of the source. The calls are words filed in the database; no cut-off is given here.

Key:
Type in all cases: cell-based
[1] = target: T1, Short transient receptor potential channel 6 (Mus musculus) (UniProt Q61143); test: Agonist activity at mouse TRPC6 expressed in HEK293 cells co-expressing Gq11-PLCbeta fused M5 receptor assessed as increase in intracellular calcium level measured for 2.5 mins by Fluo-8-AM dye-based fluorescence assay
T1 sequence (whole entry): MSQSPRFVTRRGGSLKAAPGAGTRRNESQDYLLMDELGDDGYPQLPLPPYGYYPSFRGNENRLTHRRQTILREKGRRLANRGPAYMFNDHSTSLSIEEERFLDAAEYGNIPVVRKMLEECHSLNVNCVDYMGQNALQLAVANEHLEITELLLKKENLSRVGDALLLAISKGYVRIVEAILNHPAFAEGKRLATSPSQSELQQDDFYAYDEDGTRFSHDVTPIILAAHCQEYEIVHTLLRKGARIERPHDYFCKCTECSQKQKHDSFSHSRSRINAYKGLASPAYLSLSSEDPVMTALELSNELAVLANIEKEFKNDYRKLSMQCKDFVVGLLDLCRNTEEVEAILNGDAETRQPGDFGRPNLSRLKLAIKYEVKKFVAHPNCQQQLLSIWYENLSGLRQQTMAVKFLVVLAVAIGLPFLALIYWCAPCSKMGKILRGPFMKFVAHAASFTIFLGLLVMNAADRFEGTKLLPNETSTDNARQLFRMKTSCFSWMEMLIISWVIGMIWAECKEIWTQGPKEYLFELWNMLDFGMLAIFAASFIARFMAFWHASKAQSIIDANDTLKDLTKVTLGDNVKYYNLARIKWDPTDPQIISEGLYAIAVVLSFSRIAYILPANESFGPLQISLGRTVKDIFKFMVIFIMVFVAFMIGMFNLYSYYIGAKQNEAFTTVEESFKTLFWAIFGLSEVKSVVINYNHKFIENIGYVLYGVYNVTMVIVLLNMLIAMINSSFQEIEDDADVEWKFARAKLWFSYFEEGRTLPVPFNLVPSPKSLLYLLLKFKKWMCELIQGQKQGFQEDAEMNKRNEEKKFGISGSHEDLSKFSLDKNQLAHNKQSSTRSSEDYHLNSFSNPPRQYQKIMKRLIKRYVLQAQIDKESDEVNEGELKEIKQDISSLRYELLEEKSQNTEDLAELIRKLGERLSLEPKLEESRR

[2] = target: Transient receptor potential cation channel subfamily A member 1 (Homo sapiens) (UniProt O75762); test: Inhibition of human TRPA1 expressed in HEK293 cells assessed as decrease in flufenamic acid-evoked increase in intracellular calcium level at 22 uM preincubated for 2 mins followed by flufenamic acid addition measured for 2.5 mins by Fluo8-AM dye-based fluorescence assay relative to control
Transient receptor potential cation channel subfamily A member 1 (Homo sapiens), sequence (O75762 whole entry): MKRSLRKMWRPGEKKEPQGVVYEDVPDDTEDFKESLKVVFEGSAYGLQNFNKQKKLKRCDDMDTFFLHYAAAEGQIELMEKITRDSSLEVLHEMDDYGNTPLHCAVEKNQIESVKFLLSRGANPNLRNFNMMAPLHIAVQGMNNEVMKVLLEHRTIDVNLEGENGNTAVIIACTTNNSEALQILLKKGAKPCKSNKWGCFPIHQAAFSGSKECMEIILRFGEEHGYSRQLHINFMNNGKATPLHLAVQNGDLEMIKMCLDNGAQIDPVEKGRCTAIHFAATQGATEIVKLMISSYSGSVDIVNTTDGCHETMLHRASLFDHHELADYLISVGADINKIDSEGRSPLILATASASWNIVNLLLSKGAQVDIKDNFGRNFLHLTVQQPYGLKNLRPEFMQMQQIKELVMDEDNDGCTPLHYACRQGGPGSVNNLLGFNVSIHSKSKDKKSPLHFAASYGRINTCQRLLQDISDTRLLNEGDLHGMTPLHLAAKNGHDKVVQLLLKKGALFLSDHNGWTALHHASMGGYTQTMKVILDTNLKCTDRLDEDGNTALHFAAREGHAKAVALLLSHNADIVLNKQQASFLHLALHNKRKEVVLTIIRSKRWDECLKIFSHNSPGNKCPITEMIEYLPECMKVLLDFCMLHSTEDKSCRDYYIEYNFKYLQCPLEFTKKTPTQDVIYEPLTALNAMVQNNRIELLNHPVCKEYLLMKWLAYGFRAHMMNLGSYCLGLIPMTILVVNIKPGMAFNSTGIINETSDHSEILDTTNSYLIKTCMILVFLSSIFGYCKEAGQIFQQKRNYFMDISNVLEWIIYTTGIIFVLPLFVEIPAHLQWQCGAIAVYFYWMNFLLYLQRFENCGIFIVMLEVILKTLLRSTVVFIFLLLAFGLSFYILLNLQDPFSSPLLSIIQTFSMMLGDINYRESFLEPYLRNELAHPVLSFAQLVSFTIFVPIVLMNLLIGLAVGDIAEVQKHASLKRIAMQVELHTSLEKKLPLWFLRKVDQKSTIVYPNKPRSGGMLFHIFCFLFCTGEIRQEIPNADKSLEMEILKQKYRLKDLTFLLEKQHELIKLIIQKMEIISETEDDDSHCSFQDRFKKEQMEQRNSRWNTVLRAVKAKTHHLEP
How it was run: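 Same TRP panel as for the stimulation tests, with FMP dye for TRPC4 and M5 and Fluo8-AM for TRPA1, V1 and M8. Compound applied for 2 min before the channel agonist (TRPC4: 1 μM DAMGO). Inhibition of the agonist response measured on a FlexStation at 32 °C.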

[3] = target: T2, Short transient receptor potential channel 3 (Rattus norvegicus) (UniProt Q9JMI9); test: Agonist activity at TRPC3 in rat primary glomerular mesangial cells assessed as increase in intracellular calcium level at 1 uM by Fluo4-AM dye-based fluorescence assay
T2 sequence (whole entry): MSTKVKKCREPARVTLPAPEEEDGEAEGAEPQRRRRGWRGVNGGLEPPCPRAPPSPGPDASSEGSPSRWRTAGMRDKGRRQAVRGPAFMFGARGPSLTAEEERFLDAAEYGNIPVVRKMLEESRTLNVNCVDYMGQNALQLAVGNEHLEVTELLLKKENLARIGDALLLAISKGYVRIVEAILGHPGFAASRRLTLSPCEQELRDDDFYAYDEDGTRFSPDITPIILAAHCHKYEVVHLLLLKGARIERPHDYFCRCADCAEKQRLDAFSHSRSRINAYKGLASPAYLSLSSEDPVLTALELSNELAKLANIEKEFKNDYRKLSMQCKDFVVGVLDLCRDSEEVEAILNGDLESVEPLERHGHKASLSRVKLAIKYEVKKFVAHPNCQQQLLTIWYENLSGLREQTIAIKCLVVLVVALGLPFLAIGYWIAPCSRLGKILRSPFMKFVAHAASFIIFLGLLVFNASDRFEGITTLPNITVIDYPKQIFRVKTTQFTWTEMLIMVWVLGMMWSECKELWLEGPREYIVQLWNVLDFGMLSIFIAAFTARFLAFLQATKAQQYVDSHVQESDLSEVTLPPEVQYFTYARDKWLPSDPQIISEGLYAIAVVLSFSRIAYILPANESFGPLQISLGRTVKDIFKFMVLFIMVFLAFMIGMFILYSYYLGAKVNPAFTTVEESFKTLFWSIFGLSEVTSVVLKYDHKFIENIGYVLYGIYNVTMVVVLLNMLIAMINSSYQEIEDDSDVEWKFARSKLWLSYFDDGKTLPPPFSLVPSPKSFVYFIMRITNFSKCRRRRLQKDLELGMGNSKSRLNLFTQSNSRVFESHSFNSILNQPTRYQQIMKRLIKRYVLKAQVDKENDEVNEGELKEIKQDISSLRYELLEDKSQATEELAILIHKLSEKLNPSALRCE
How it was run: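 Rat glomerular mesangial cells, isolated by graded sieving from male Sprague–Dawley rats, collagenase-digested, cultured in RPMI 1640 with 17% FBS. Grown overnight on coverslips, then loaded with 10 μM Fluo4-AM and 0.02% pluronic F-127 for 1 h at 37 °C in 1 mM Ca2+ saline, pH 7.4. Compound at 1 μM. Confocal imaging, ex 488/em 515 nm, read as F/F0. For the 2-APB condition, 30 μM 2-APB for 2 min beforehand and kept during compound application.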

Structure (SMILES): CCOC(=O)N1CCC(c2cc(O)n3nc(C)c(-c4ccc(F)cc4)c3n2)CC1
Activity [1]: Dose-dependent effect

inhibition [2]: < 20%
Structure (SMILES): CCOC(=O)N1CCC(c2cc(O)n3nc(C)c(-c4ccc(C(F)(F)F)cc4)c3n2)CC1

Activity [3]: Active
Structure (SMILES): Cc1nn2c(O)cc(C3CCN(C(=O)OCc4ccccc4)CC3)nc2c1-c1ccc(F)cc1
